Experimental data taken from ChEMBL document CHEMBL4316659, “Selective Antiproliferative Withanolides from Species in the Genera Eriolarynx and Deprea” (J Nat Prod, 2019).

Experiments:
SW1573 [1] = assay: Antiproliferative activity against human SW1573 cells over-expressing P-gp incubated for 48 hrs in absence of P-gp and CYP3A4/5 inhibitor verapamil by SRB assay; format: functional; conditions: SW1573, 48 h
Method in brief: (§1)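 Wild-type SW1573 (2500 cells/well) and P-gp-overexpressing SW1573/Pgp (5000 cells/well) in RPMI 1640 with 5% FBS. Seeded 24 h, then exposed 48 h to serial dilutions (0.01−100 μM) with or without 10 μM verapamil (final) in the medium. Paclitaxel and vinblastine were reference drugs. SRB read at 530/620 nm. GI50 by NCI formulas, mean of at least two independent experiments ± SD.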

SW1573 [2] = assay: Antiproliferative activity against human SW1573 cells incubated for 48 hrs by SRB assay; format: functional; conditions: SW1573, 48 h
Method in brief: (§2)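 Cells kept in RPMI 1640 with 5% FBS and 2 mM L-glutamine at 37 °C under 5% CO2. Seeded at 2500 (A549, HBL-100, HeLa, SW1573) or 5000 (T-47D, WiDr, BJ-hTERT) cells/well and left 24 h. Compounds added as serial dilutions (0.01−100 μM) for 48 h. SRB staining read at 530 and 620 nm. GI50 calculated by NCI formulas. Mean of at least two independent experiments ± SD.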

[3] = Ratio of GI50 for antiproliferative activity against human hTERT-BJ cells incubated for 48 hrs by SRB assay to GI50 for antiproliferative activity against human HeLa cells incubated for 48 hrs by SRB assay; format: toxicity, cell-based; conditions: hTERT-BJ cells versus HeLa cells, read-out: RatioGI50
Method in brief: (§3)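 Selectivity is GI50 in the nontumor BJ-hTERT fibroblasts divided by GI50 in each tumor line. All values come from the same 48 h SRB assay, with 0.01−100 μM serial dilutions.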

SW1573 [4] = assay: (§4) Resistance factor, ratio of GI50 for Antiproliferative activity against human SW1573 cells over-expressing P-gp incubated for 48 hrs in presence of P-gp and CYP3A4/5 inhibitor verapamil by SRB assay to GI50 for antiproliferative activity against human SW1573 cells incubated for 48 hrs in presence of P-gp and CYP3A4/5 inhibitor verapamil by SRB assay; format: functional
Method in brief: (§5)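 Resistance factor is GI50 in SW1573/Pgp divided by GI50 in wild-type SW1573. Both come from 48 h SRB assays, run with 10 μM verapamil (final) or without it.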

A549 = assay: Antiproliferative activity against human A549 cells incubated for 48 hrs by SRB assay; format: functional; conditions: A549, 48 h; method in brief: as §2
[5] = Antiproliferative activity against human hTERT-BJ cells incubated for 48 hrs by SRB assay; format: cell-based; method in brief: as §2
SW1573 [6] = assay: Antiproliferative activity against human SW1573 cells incubated for 48 hrs in absence of P-gp and CYP3A4/5 inhibitor verapamil by SRB assay; format: functional; conditions: SW1573, 48 h; method in brief: as §1
[7] = Ratio of GI50 for antiproliferative activity against human hTERT-BJ cells incubated for 48 hrs by SRB assay to GI50 for antiproliferative activity against human WiDr cells incubated for 48 hrs by SRB assay; format: toxicity, cell-based; conditions: hTERT-BJ cells versus WiDr cells, read-out: RatioGI50; method in brief: as §3
HeLa = assay: Antiproliferative activity against human HeLa cells incubated for 48 hrs by SRB assay; format: functional; method in brief: as §2
SW1573 [8] = assay: Antiproliferative activity against human SW1573 cells over-expressing P-gp incubated for 48 hrs in presence of P-gp and CYP3A4/5 inhibitor verapamil by SRB assay; format: functional; conditions: SW1573, 48 h; method in brief: as §1
SW1573 [9] = assay: Antiproliferative activity against human SW1573 cells incubated for 48 hrs in presence of P-gp and CYP3A4/5 inhibitor verapamil by SRB assay; format: functional; conditions: SW1573, 48 h; method in brief: as §1
HBL-100 = assay: Antiproliferative activity against human HBL100 cells incubated for 48 hrs by SRB assay; format: functional; conditions: HBL-100, 48 h; method in brief: as §2
WiDr = assay: Antiproliferative activity against human WiDr cells incubated for 48 hrs by SRB assay; format: functional; method in brief: as §2
[10] = Ratio of GI50 for antiproliferative activity against human hTERT-BJ cells incubated for 48 hrs by SRB assay to GI50 for antiproliferative activity against human SW1573 cells incubated for 48 hrs by SRB assay; format: toxicity, cell-based; conditions: hTERT-BJ cells versus SW1573 cells, read-out: RatioGI50; method in brief: as §3
SW1573 [11] = assay: as §4, with “absence” for “presence”; format: functional; method in brief: as §5
[12] = Ratio of GI50 for antiproliferative activity against human hTERT-BJ cells incubated for 48 hrs by SRB assay to GI50 for antiproliferative activity against human T47D cells incubated for 48 hrs by SRB assay; format: toxicity, cell-based; conditions: hTERT-BJ cells versus T47D cells, read-out: RatioGI50; method in brief: as §3
T47D = assay: Antiproliferative activity against human T47D cells incubated for 48 hrs by SRB assay; format: functional; method in brief: as §2
[13] = Ratio of GI50 for antiproliferative activity against human hTERT-BJ cells incubated for 48 hrs by SRB assay to GI50 for antiproliferative activity against human A549 cells incubated for 48 hrs by SRB assay; method in brief: as §3
[14] = Ratio of GI50 for antiproliferative activity against human hTERT-BJ cells incubated for 48 hrs by SRB assay to GI50 for antiproliferative activity against human HBL100 cells incubated for 48 hrs by SRB assay; method in brief: as §3

| SMILES | GI50 (SW1573 [1]) | GI50 (SW1573 [2]) | selectivity ratio at 48 h [3] | RatioGI50 (SW1573 [4]) | GI50 (A549) | GI50 at 48 h [5] | GI50 (SW1573 [6]) | selectivity ratio at 48 h [7] | GI50 (HeLa) | GI50 (SW1573 [8]) | GI50 (SW1573 [9]) | GI50 (HBL-100) | GI50 (WiDr) | selectivity ratio at 48 h [10] | RatioGI50 (SW1573 [11]) | selectivity ratio at 48 h [12] | GI50 (T47D) | RatioGI50 [13] | RatioGI50 [14] |
| --- | --- | --- | --- | --- | --- | --- | --- | --- | --- | --- | --- | --- | --- | --- | --- | --- | --- | --- | --- |
| CO[C@H]1O[C@@](C)([C@H]2CC(C)=C(C)C(=O)O2)[C@H]2CC[C@H]3[C@@H]4[C@@H](O)C=C5[C@@H](O)C=CC(=O)[C@]5(C)[C@H]4CC[C@]123 | 3.3 µM | 3.3 µM | 2 to 10 | 0.7 | 3.1 µM | > 10 µM | 3 µM | 2 to 10 | 3.2 µM | 2300 nM | 3.5 µM | 3.6 µM | > 10 µM | 2 to 10 | 1.1 | 2 to 10 | 3.9 µM | 2 - 10 | 2 - 10 |
| CC1=C(C)C(=O)O[C@@H]([C@](C)(O)[C@H]2CC[C@H]3[C@@H]4[C@@H](O)C=C5[C@@H](O)C=CC(=O)[C@]5(C)[C@H]4CC[C@]23C)C1 | 3.2 µM | 4.1 µM | 2 to 10 | 0.8 | > 10 µM | > 10 µM | 3.4 µM | 2 to 10 | 5.3 µM | 3200 nM | 4.2 µM | 4.8 µM | > 10 µM | 2 to 10 | 0.9 | 2 to 10 | > 10 µM | 2 - 10 | 2 - 10 |
